# Measured values: ChEMBL document CHEMBL1127458, “Synthesis and quantitative structure-activity relationships of anticonvulsant 2,3,6-triaminopyridines” (J Med Chem, 1994)
# Species: Mus musculus
# Assay: Effective dosage for inhibition of maximal electroshock stimulated convulsions
# Assay type: functional
# How it was run: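 Mice (male Carworth Farms #1), groups of at least eight, were given various doses and tested at the previously determined time of peak effect. Protection was defined as abolition of the hind limb tonic extension component of the seizure. Dosing continued until at least two points lay between 0% and 100% protection. The 50% dose and 95% confidence interval were derived by Finney's method.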
row,Compound,Log 1/ED50
1,C=CCOC(=O)Nc1ccc(NCc2ccc(F)cc2)nc1N,4.48
2,CCOC(=O)Nc1ccc(NCc2ccc(NC(C)=O)cc2)nc1N.Cl,3.487
3,CC(=O)Nc1ccc(NCc2ccc(F)cc2)nc1N.Cl,3.567
4,Cl.Nc1nc(NCc2ccc(F)cc2)ccc1N1CCOC1=O,4.065
5,CCOC(=O)Nc1ccc(NCc2ccc(C(F)(F)F)cc2)nc1N.Cl,4.146
6,CCOC(=O)Nc1ccc(NCc2ccc(C)cc2C)nc1N.Cl,4.53
7,CCOC(=O)Nc1ccc(NCc2cccc(F)c2)nc1N.Cl,4.297
8,CCOC(=O)Nc1ccc(NC(C)c2ccc(F)cc2)nc1N.Cl (stereo not given),3.938
9,CCOC(=O)Nc1ccc(NCc2ccc(C)c(Cl)c2)nc1N.Cl,4.083
10,CCOC(=O)Nc1ccc(NCc2ccccc2)nc1N.Cl,4.214
11,COC(=O)Nc1ccc(NCc2ccc(F)cc2)nc1N.Cl,4.11
12,CCOC(=O)Nc1ccc(NCc2c(C)cccc2C)nc1N.Cl,5.01
13,Cc1noc(C)c1C(=O)Nc1ccc(NCc2ccc(F)cc2)nc1N.Cl,3.94
14,Cl.Nc1nc(NCc2ccc(Cl)cc2)ccc1NC(=O)Oc1ccccc1,3.507
15,CCOC(=O)Nc1ccc(NCc2ccc(F)cc2)nc1N.Cl,4.13
16,CCOC(=O)Nc1ccc(NCc2ccc(S(N)(=O)=O)cc2)nc1N.Cl,3.572
17,Cl.Nc1nc(NCc2ccc(F)cc2)ccc1NC(=O)OCCCl,4.46
18,CCOC(=O)Nc1ccc(NCc2ccc(Cl)cc2)nc1N.Cl,4.388
19,CCOC(=O)Nc1ccc(NCc2ccccc2O)nc1N.Cl,3.896
20,CCOC(=O)Nc1ccc(NCc2c(C)cc(C)cc2C)nc1N.Cl,5.268
21,Cl.Nc1nc(NCc2ccccc2)ccc1NC(=O)Oc1ccccc1,3.942
22,Cl.Nc1nc(NCc2ccc(F)cc2)ccc1NC(=O)Oc1ccccc1,3.724
23,CCOC(=O)Nc1ccc(NCc2ccc(C(C)=O)cc2)nc1N.Cl,3.831
24,CCOC(=O)Nc1ccc(NCc2ccccc2C)nc1N.Cl,4.872
25,CCOC(=O)Nc1ccc(NCc2ccc(F)cc2F)nc1N.Cl,4.321
